Laboratory results reported in article PMC7547831 (Acta Pharmaceutica Sinica. B, 2020).
Like-named read-outs stand apart in the source and are kept apart here.

Key:
[1] = LHQW components in human plasma after repeated oral dosing; type: in vivo; details: after repeated oral administration of LHQW capsule, semi-quantitative
ACE2 [2] = biological target: T1, ACE2 (Homo sapiens, UniProt Q9BYF1); experiment: Test of ACE2 inhibitory activity; type: biochemical
Procedure, shortened: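 ACE2 inhibition was measured with a commercial inhibitor screening kit following the supplier's instructions. Each data point was run in duplicate and reported as the mean value. IC50 came from nonlinear curve fitting.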
Target sequence in this assay (Q9BYF1 18-805): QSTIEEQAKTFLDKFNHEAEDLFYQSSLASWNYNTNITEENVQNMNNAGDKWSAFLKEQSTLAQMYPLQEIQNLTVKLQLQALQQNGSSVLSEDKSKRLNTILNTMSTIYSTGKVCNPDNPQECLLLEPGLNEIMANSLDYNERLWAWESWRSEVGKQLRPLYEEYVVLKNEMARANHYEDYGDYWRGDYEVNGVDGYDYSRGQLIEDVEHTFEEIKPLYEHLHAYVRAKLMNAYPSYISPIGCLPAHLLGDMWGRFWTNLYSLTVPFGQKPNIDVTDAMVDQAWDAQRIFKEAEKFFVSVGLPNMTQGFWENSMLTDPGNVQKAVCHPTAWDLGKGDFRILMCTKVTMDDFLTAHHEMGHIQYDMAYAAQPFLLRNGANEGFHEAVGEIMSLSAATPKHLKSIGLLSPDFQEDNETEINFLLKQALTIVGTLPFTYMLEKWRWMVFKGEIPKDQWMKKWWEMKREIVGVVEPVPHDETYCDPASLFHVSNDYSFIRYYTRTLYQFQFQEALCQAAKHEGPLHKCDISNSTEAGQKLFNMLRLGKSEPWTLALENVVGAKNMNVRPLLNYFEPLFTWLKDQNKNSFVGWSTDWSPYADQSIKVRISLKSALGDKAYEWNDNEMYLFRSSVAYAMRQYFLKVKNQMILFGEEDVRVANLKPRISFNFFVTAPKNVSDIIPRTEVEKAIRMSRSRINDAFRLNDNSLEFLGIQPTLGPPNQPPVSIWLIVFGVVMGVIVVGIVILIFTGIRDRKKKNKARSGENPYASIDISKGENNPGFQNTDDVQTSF

ACE2 [3] = biological target: T1, ACE2; experiment: SPR analysis of affinity to ACE2 recombinant protein; type: binding; details: for Rmax: SPR fit; for χ^2: SPR fit quality; for Kd: SPR, steady-state affinity model (1:1), 0.024 to 50 μmol/L
Target sequence in this assay (Q9BYF1 18-740): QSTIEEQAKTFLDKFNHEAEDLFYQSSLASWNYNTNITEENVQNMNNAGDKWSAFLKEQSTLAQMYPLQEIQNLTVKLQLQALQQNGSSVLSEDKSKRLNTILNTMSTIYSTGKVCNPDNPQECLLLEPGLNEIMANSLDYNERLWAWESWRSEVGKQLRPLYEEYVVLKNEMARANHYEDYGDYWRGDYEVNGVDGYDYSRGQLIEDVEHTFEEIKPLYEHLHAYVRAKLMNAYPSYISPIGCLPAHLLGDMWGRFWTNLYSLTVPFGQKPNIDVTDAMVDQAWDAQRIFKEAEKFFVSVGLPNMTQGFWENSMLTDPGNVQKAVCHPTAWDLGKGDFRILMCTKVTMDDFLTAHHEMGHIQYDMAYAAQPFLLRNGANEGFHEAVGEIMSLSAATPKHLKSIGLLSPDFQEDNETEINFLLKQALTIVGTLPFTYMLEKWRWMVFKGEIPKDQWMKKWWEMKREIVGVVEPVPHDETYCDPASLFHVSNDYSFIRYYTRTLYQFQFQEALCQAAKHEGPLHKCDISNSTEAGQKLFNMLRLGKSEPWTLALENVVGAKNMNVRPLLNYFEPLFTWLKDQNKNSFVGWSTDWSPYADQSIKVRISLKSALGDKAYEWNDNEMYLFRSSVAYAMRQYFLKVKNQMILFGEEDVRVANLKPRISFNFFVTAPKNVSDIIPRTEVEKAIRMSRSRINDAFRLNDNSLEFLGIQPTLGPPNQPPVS

ACE2 [4] = biological target: T1, ACE2; experiment: Comprehensive 2D ACE2 column/C18 column/TOFMS biochromatography screening; type: binding; details: urine sample, LHQW extract or standard
Procedure, shortened: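 Stationary phase: His-tagged recombinant human ACE2 immobilised on MPTS/GMBS-modified silica, confirmed by pronase digestion and anti-ACE2 immunoblot. First dimension was the ACE2 column (10 × 2.0 mm, 5 μm) in 10 mmol/L ammonium acetate at 0.2 mL/min. Retained fractions went by alternating 10-port valve loops to a C18 column (0.1% formic acid/acetonitrile gradient, 0.4 mL/min) and then TOFMS.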
Target sequence in this assay (Q9BYF1 18-740): as above

Molecule | Human in vivo exposure (in words) [1] | ACE2 inhibitory effect (in words) (ACE2 [2]; ACE2 Inhibitor Screening Kit) | Rmax (ACE2 [3]) [RU] | χ^2 (ACE2 [3]) | Retention on ACE2 biochromatography column (potential ACE2 binding) (ACE2 [4]) | further results
C=CC1CNC(=S)O1 (racemic) [(R,S)-goitrin] | higher human exposure |  |  |  |  | 
O=C1c2cccc(O)c2C(=O)c2c(O)cc(CO)cc21 [Aloe-emodin (216), Aloe-emodin] |  | no inhibitory effect | 16.120 | 7.720 |  | ACE2 binding ability by SPR (in words) (ACE2 [3]): could also exhibit ACE2 binding activity
N#C[C@H](O[C@@H]1O[C@H](CO[C@@H]2O[C@H](CO)[C@@H](O)[C@H](O)[C@H]2O)[C@@H](O)[C@H](O)[C@H]1O)c1ccccc1 [Amygdalin (33), Amygdalin] |  |  | 6.856 | 0.462 | potential ACE2 binding activity | 
Cc1cc(O[C@@H]2OC(CO)[C@@H](O)C(O)C2O)c2c(c1)C(=O)c1cc(O)cc(O)c1C2=O (stereo partly drawn) [Emodin 8-O-β-D-glucoside (195), Emodin 8-O-β-D-glucoside] |  |  | 16.930 | 3.190 |  | IC50 (ACE2 [2]; read-out: IC50 of ACE2 inhibition, ACE2 Inhibitor Screening Kit): 22.5 µM; ACE2 binding ability by SPR (in words) (ACE2 [3]): could also exhibit ACE2 binding activity; Kd (ACE2 [3]): 21.3 µM
C[C@@H]1O[C@@H](OC[C@H]2O[C@@H](OCCc3ccc(O)c(O)c3)[C@H](O)[C@@H](O)[C@@H]2OC(=O)/C=C/c2ccc(O)c(O)c2)[C@H](O)[C@H](O)[C@H]1O [Forsythoside A (128), Forsythoside A] | low in vivo exposure | have ACE2 inhibitory effects | 21.490 | 5.280 | potential ACE2 binding activity | Kd (ACE2 [3]): 15.8 µM
C[C@@H]1O[C@@H](OC[C@H]2O[C@@H](OCCc3ccc(O)c(O)c3)[C@H](O)[C@@H](OC(=O)/C=C/c3ccc(O)c(O)c3)[C@@H]2O)[C@H](O)[C@H](O)[C@H]1O [Forsythoside I (104), Forsythoside I] | low in vivo exposure | have ACE2 inhibitory effects | 19.020 | 1.910 | potential ACE2 binding activity | Kd (ACE2 [3]): 18.7 µM
CC1(C)[C@@H](O[C@H]2O[C@H](C(=O)O)[C@@H](O)[C@H](O)[C@H]2O[C@@H]2O[C@H](C(=O)O)[C@@H](O)[C@H](O)[C@H]2O)CC[C@]2(C)[C@H]3C(=O)C=C4[C@@H]5C[C@@](C)(C(=O)O)CC[C@]5(C)CC[C@@]4(C)[C@]3(C)CC[C@@H]12 [Glycyrrhizin (222), Glycyrrhizin] | high in vivo exposure concentrations |  | 9.614 | 0.321 | potential ACE2 binding activity | ACE2 inhibitory effect (in words) (ACE2 [2]; ACE2 Inhibitor Screening Kit, listed as Glycyrrhizin): poor inhibitory effect; ACE2 inhibitory effect (in words) (ACE2 [2]; ACE2 Inhibitor Screening Kit, listed as glycyrrhizin): did not show significant peptidase inhibitory effects
CC(C)C[C@H](N[C@@H](Cc1cncn1Cc1cc(Cl)cc(Cl)c1)C(=O)O)C(=O)O [MLN-4760, reference compound] |  |  |  |  | significant retention | IC50 (ACE2 [2]): 0.063 µM
O=C(/C=C/c1ccc(O)c(O)c1)O[C@@H]1C[C@@](O)(C(=O)O)C[C@@H](O)[C@@H]1O [Neochlorogenic acid (19), Neochlorogenic acid] |  |  | 6.894 | 1.260 |  | Kd (ACE2 [3]): 7.88 µM
COc1cc(O)c2c(c1)C(=O)c1cc(C)cc(O)c1C2=O [Physcion (230), Physcion] |  |  | 18.390 | 1.630 |  | ACE2 binding ability by SPR (in words) (ACE2 [3]): could also exhibit ACE2 binding activity
N#C[C@H](O[C@@H]1O[C@H](CO)[C@@H](O)[C@H](O)[C@H]1O)c1ccccc1 [Prunasin (37), Prunasin] |  | did not show significant peptidase inhibitory effects | 3.814 | 0.244 | potential ACE2 binding activity | 
O=c1c(O)c(-c2ccc(O)c(O)c2)oc2cc(O)cc(O)c12 [Quercetin (190), Quercetin] |  |  | 12.780 | 1.580 |  | ACE2 binding ability by SPR (in words) (ACE2 [3]): certain binding ability with ACE2
O=C(O)c1cc(O)c2c(c1)C(=O)c1cccc(O)c1C2=O [Rhein (226), Rhein] |  | best ACE2 inhibitory effect | 13.200 | 0.669 | potential ACE2 binding activity | Human in vivo exposure (in words) ([1]; listed as Rhein): high exposure in human serum; Human in vivo exposure (in words) ([1]; listed as rhein): relatively high; IC50 (ACE2 [2]): 18.3 µM
C[C@@H]1O[C@@H](OC[C@H]2O[C@@H](Oc3c(-c4ccc(O)c(O)c4)oc4cc(O)cc(O)c4c3=O)[C@H](O)[C@@H](O)[C@@H]2O)[C@H](O)[C@H](O)[C@H]1O [Rutin (124), Rutin] |  |  | 12.770 | 1.290 | potential ACE2 binding activity | ACE2 binding ability by SPR (in words) (ACE2 [3]): certain binding ability with ACE2
CN[C@@H](C)[C@H](O)c1ccccc1 [ephedrine] | higher human exposure |  |  |  |  | 
C[C@@H]1O[C@@H](OC[C@H]2O[C@@H](OCCc3ccc(O)c(O)c3)[C@H](O)[C@@H](O)[C@@H]2O)[C@H](O)[C@H](O)[C@H]1O [forsythoside E] |  | no ACE2 inhibitory activities |  |  |  | 
CN[C@@H](C)[C@@H](O)c1ccccc1 [pseudoephedrine] | higher human exposure |  |  |  |  | 
C[C@@H]1O[C@@H](Oc2c(-c3ccc(O)c(O)c3)oc3cc(O)cc(O)c3c2=O)[C@H](O)[C@H](O)[C@H]1O [quercitrin] | higher human exposure |  |  |  |  | 
OC[C@H]1O[C@@H](OCCc2ccc(O)cc2)[C@H](O)[C@@H](O)[C@@H]1O [salidroside] | higher human exposure |  |  |  |  | 
Forsythoside B [Forsythoside B (125)] |  | have ACE2 inhibitory effects | 10.620 | 0.328 |  | ACE2 binding ability by SPR (in words) (ACE2 [3]): low binding activity
forsythin |  | no ACE2 inhibitory activities |  |  |  | 
